Measurements pooled from the literature.
Target: Phosphatidylinositol 4,5-bisphosphate 3-kinase catalytic subunit gamma isoform (PIK3CG, Homo sapiens, UniProt P48736)

The remaining activity of `COc1cc(Cl)c(C(=O)N[C@@H](CN[C@H]2CC[C@@H](N)CC2)Cc2ccc(C#N)cc2)cc1-c1ccc(CN[C@H](C)c2ccc(C)cc2)o1` is reported as 102% (enzyme activity, inhibitor; 1 µM).
For `Cc1cnc(NC2CCOCC2)nc1-n1cnc(C(=O)NC(CN)c2cc(F)cc(Cl)c2)c1` (stereo not drawn), the remaining activity was 100% (enzyme activity, inhibitor, radiometric; 1 µM).
`Cc1ccc(C(=O)Nc2ccc(CN3CCN(C)CC3)c(C(F)(F)F)c2)cc1C#Cc1cnc2cccnn12` has a remaining activity of 85% (enzyme activity, inhibitor; 23.5 nM).
`O=C(CSc1nc2nccnc2c(=O)n1CCc1ccccc1)Nc1nccs1` gave an inhibition of 9% (enzyme activity, inhibitor; 10 µM).
`Cc1cc(NC(=O)c2cccc3cc(-c4cccc5[nH]nc(N)c45)ccc23)ccc1F` has an activity vs control of 97% (enzyme activity, inhibitor; 0.1 µM).
For `C=CC(=O)Nc1cc(Nc2nccc(Nc3cc(Cl)c(F)cc3C(C)(C)O)n2)c(OC)cc1N1CC[C@@H](N(C)C)C1`, the inhibition was 11% (enzyme activity, inhibitor; 1 µM).
For `CO[C@@H](C)c1c(Nc2ccc([C@@H](N(C)C(=O)C3CCS(=O)(=O)CC3)C(F)(F)F)cc2)cnc2cc(Cl)nn12`, the remaining binding was 87% (cell-free assay, competition with immobilised ligand; 1 µM).
With `CS(=O)(=O)Nc1cccc(-c2csc(NC(=O)CSc3nc4nccnc4c(=O)n3CCc3ccccc3)n2)c1` the inhibition was 20% (enzyme activity, inhibitor; 10 µM).
`CC1=C(C#N)[C@@H](c2ccc3[nH]nc(C)c3c2)C(C#N)=C(c2ccc(Cl)cc2)N1` gave a remaining binding of 100% (cell-free assay, competition with immobilised ligand; 1 µM).
For `Cc1ccc(NC(=O)c2ccc(C)c(C(F)(F)F)c2)cc1C#Cc1nn(C2CCC(O)CC2)c2ncnc(N)c12` (stereo not drawn), the remaining activity was 87% (enzyme activity, inhibitor; 10 µM).
The inhibition of `COc1cc(-c2cc(-c3ccc(N4CCNCC4)cc3)cnc2C)cc(OC)c1OC` is reported as 14% (enzyme activity, inhibitor; 0.1 µM).
The remaining binding of `Cc1c(NC(=O)c2cc(C(N)=O)nc3cc(F)ccc23)c(C(F)(F)F)nn1Cc1ccc(C#N)cc1` is reported as 80% (cell-free assay, competition with immobilised ligand; 1 µM).
